ChEMBL document CHEMBL1152305, “Synthesis and ribonucleotide reductase inhibitory activity of thiosemicarbazones” (Bioorg Med Chem Lett, 2008)

Assay: Inhibition of human recombinant ribonucleotide reductase expressed in BL21 (DE3) bacteria assessed as conversion of [3H]CDP to [3H]dCDP
How it was run: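 Recombinant human hRRM1 and hRRM2 subunits (BL21(DE3) expression, Ni(II) affinity purified) preincubated together with compound at room temperature 30 min, 1% v/v DMSO final. Phosphodiesterase dephosphorylation, HPLC radio-flow separation of cytidine/deoxycytidine. IC50 from nonlinear fit versus DMSO control; three tests in duplicate.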

SMILES | IC50
Oc1ccc(/C=N/NC(=S)Nc2ccc(Cl)cc2)cc1 | 287 µM
Oc1ccc(/C=N/NC(=S)Nc2ccccc2)cc1 | 242 µM
O=[N+]([O-])c1ccccc1NC(=S)N/N=C/c1ccc(O)cc1 | 39.3 µM
O=[N+]([O-])c1ccc(NC(=S)N/N=C/c2ccc(O)cc2)cc1 | 45.1 µM
Oc1ccc(/C=N/NC(=S)Nc2cccc(Cl)c2)cc1 | 29.3 µM
Oc1ccccc1/C=N/NC(=S)Nc1ccccc1 | > 500 µM
S=C(N/N=C/c1cccs1)Nc1ccc(Cl)cc1 | > 500 µM
Cc1ccc(NC(=S)N/N=C/c2ccc(O)cc2)cc1 | 14.2 µM
COc1ccccc1NC(=S)N/N=C/c1ccc(O)cc1 | 41.6 µM
NC(=O)NO [HYDROXYUREA] | 148 µM

Continued, values first:

IC50 | SMILES
> 500 µM | COc1cc(/C=N/NC(=S)Nc2ccccc2)ccc1O
43.3 µM | Oc1ccc(/C=N/NC(=S)Nc2ccc(O)cc2)cc1
> 500 µM | S=C(N/N=C/c1ccco1)Nc1ccc(Cl)cc1
> 500 µM | COc1cc(/C=N/NC(=S)Nc2ccc(Cl)cc2)ccc1O
> 500 µM | Oc1ccccc1/C=N/NC(=S)Nc1ccc(Cl)cc1
36.5 µM | Cc1ccccc1NC(=S)N/N=C/c1ccc(O)cc1
46.8 µM | Oc1ccc(/C=N/NC(=S)Nc2ccccc2Cl)cc1
30.4 µM | Cc1cccc(NC(=S)N/N=C/c2ccc(O)cc2)c1
29.3 µM | Oc1ccc(/C=N/NC(=S)Nc2ccccc2O)cc1
28.6 µM | Oc1ccc(/C=N/NC(=S)Nc2cccc(O)c2)cc1
2.25 µM | NC(=S)N/N=C/c1ncccc1N [TRIAPINE]
